Tests used:
[1] = Antiproliferative effect was determined on CD81 enriched cell lines for binding and activation of the CD81 receptor; type: functional, Rattus norvegicus
In short: (§1)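 Primary rat pup astrocytes (CD81-enriched, 4-8 days postpartum) and C6 glioma (CD81-deficient) were run in parallel, seeded at 3 × 10³ and 10³ cells/well. Compounds at 0.1-10 µM were given in 2% FCS-BME (0.05% DMSO final) for 4 days at 37 °C, 5% CO₂. Cells were formaldehyde-fixed and cresyl violet-stained (pH 3.7), with A560 read-out. % survival is relative to untreated wells, from 3 experiments × 4 wells.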

[2] = Nonspecific cytotoxicity at the specified concentration; type: functional
[3] = Tested for greatest astrocyte-selective antiproliferative character at concentration of 5 uM; type: functional
In short: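 Rat pup primary astrocytes (CD81-enriched, 4-8 days postpartum) and C6 glioma cells run in parallel, seeded at 3 × 10³ and 10³ per well. Incubated with compound for 4 days at 37 °C, 5% CO₂, final DMSO 0.05%. Fixed in formaldehyde, stained with cresyl violet, dye eluted in acetic acid, A560 read. % survival = treated/untreated ×100. Three experiments, four wells each.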

Rattus norvegicus = species: Rattus norvegicus; test: Concentration showing a non-astrocyte selective antiproliferative effect was determined; type: functional; in short: as §1

With `O=C(O)[C@H](Cc1ccccc1)NC(=O)C12CC3CC(CC(C3)C1)C2` the Antiproliferative effect [1] was 10 µM, the Cytotoxicity [2] was >10 µM and the Cell survival [3] was 82%.
For `COC(=O)[C@H](CC(C)C)NC(=O)C12CC3CC(CC(C3)C1)C2`, the Concentration (Rattus norvegicus) was 10 µM.
With `CC(C)C[C@H](NC(=O)C12CC3CC(CC(C3)C1)C2)C(=O)O` the Antiproliferative effect [1] was 10 µM and the Cytotoxicity [2] was >10 µM.
With `OCC[NH2+][B-]12CC3CC(CC(C3)C1)C2` the Antiproliferative effect [1] was 10 µM and the Cytotoxicity [2] was >10 µM.
`C1C2CC3CC1C[B-]([NH2+]C14CC5CC(CC(C5)C1)C4)(C2)C3` gave a Concentration (Rattus norvegicus) of 10 µM.
For `COC(=O)[C@H](CC(C)C)[NH2+][B-]12CC3CC(CC(C3)C1)C2`, the Antiproliferative effect [1] was 10 µM and the Cytotoxicity [2] was >10 µM.
In the case of `O=C(NC12CC3CC(CC(C3)C1)C2)C12CC3CC(CC(C3)C1)C2`, the Concentration (Rattus norvegicus) is reported as 10 µM.
In the case of `COC(=O)[C@H](CS)[NH2+][B-]12CC3CC(CC(C3)C1)C2`, the Concentration (Rattus norvegicus) is reported as 10 µM.
For `COC(=O)[C@H](Cc1ccccc1)[NH2+][B-]12CC3CC(CC(C3)C1)C2`, the Antiproliferative effect [1] was 10 µM and the Cytotoxicity [2] was >10 µM.
`C1C2CC3CC1CC(NC14CC5CC(CC(C5)C1)C4)(C2)C3` showed a Concentration (Rattus norvegicus) of 10 µM.
In the case of `COC(=O)[C@H](Cc1ccccc1)NC(=O)C12CC3CC(CC(C3)C1)C2`, the Antiproliferative effect [1] is reported as 10 µM and the Cytotoxicity [2] is reported as >10 µM.

Source: ChEMBL document CHEMBL1144894, “Synthesis of 1-boraadamantaneamine derivatives with selective astrocyte vs C6 glioma antiproliferative activity. A novel class of anti-hepatitis C agents with potential to bind CD81” (2003)
